Measurements taken from ChEMBL document CHEMBL4145675, “2-Phenylquinoline S. aureus NorA Efflux Pump Inhibitors: Evaluation of the Importance of Methoxy Group Introduction” (J Med Chem, 2018).
Values after ≈ are worked out from the molar mass of the structure shown. Active and inactive are the calls of the source. No cut-off for these calls is given here.

Columns and labels:
[1] = system: Staphylococcus aureus; assay: Antimicrobial activity against Staphylococcus aureus ATCC 25923 by microdilution method; type: organism-based; settings: in vivo
Method in brief: (§1)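 Broth microdilution MIC per CLSI guidelines. ATCC 25923 is norA wild-type. SA-1199B overexpresses norA and carries an A116E GrlA substitution.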

[2] = system: Staphylococcus aureus; assay: Antimicrobial activity against NorA deficient Staphylococcus aureus SA-K1902 by microdilution method; type: organism-based; settings: in vivo
Method in brief: (§2)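 CLSI broth microdilution MIC of the compound alone. Strains: SA-K1902 (norA deleted), SA-K2378 (SA-K1902 carrying norA plus its promoter on multicopy plasmid pCU1), SA-1199B (norA overexpressing, GrlA A116E).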

[3] = target: T1, Quinolone resistance protein NorA (Staphylococcus aureus) (UniProt P0A0J7); assay: Inhibition of NorA in Staphylococcus aureus SA-1199B expressing GrlA A116E mutant assessed as minimal potentiating drug concentration causing 8 fold reduction in ciprofloxacin MIC by microdilution method based Checkerboard assay
T1 sequence (whole entry): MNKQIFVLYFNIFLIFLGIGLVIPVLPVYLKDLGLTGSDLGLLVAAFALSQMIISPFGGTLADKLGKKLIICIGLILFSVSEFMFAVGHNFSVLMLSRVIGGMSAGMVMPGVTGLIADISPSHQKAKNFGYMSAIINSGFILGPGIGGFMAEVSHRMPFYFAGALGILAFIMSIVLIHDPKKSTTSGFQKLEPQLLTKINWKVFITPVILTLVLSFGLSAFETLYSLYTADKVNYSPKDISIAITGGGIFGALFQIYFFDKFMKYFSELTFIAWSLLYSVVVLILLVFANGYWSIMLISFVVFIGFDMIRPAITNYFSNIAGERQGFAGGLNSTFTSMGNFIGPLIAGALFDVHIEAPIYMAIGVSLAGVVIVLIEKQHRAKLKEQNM

[4] = target: T1, Quinolone resistance protein NorA (Staphylococcus aureus); assay: Inhibition of NorA in Staphylococcus aureus SA-K2378 assessed as synergistic potentiation of ciprofloxacin-induced antimicrobial activity at 0.78 to 100 ug/ml by microdilution method based Checkerboard assay
[5] = system: Staphylococcus aureus; assay: Synergistic potentiation of ciprofloxacin-induced antimicrobial activity against norA deleted Staphylococcus aureus SA-K1902 at 0.78 to 100 ug/ml by microdilution method based Checkerboard assay; type: functional, organism-based
[6] = system: Staphylococcus aureus; assay: Antimicrobial activity against Staphylococcus aureus SA-1199B expressing wild type norA by microdilution method; type: organism-based; settings: in vivo; method in brief: as §1
[7] = system: Staphylococcus aureus; assay: Antimicrobial activity against Staphylococcus aureus SA-1199B expressing wild type norA and co-expressing GrlA A116E mutant by microdilution method; type: organism-based; settings: in vivo; method in brief: as §2
[8] = system: Staphylococcus aureus; assay: Synergistic potentiation of ciprofloxacin-induced antimicrobial activity against wild type Staphylococcus aureus ATCC 25923 at 0.78 to 100 ug/ml by microdilution method based Checkerboard assay; type: functional, organism-based
[9] = system: Staphylococcus aureus; assay: Synergistic potentiation of ciprofloxacin-induced antimicrobial activity against Staphylococcus aureus SA-1199 at 0.78 to 100 ug/ml by microdilution method based Checkerboard assay; type: functional, organism-based
[10] = Cytotoxicity in human HepG2 cells assessed as reduction in cell viability incubated for 24 hrs by ATP bioluminescence assay; type: cell-based
Method in brief: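 Cells were grown to confluence overnight in RPMI 1640 with 10% heat-inactivated fetal calf serum, penicillin and streptomycin. Monolayers were exposed for 24 h at 37 °C to scalar concentrations (0-250 µg/mL). Viability was read by ATP bioluminescence, each concentration in triplicate. CC50 is the concentration reducing cell number by 50% versus untreated controls.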

[11] = target: T1, Quinolone resistance protein NorA (Staphylococcus aureus); assay: Inhibition of NorA in Staphylococcus aureus SA-1199B expressing GrlA A116E mutant assessed as synergistic potentiation of ciprofloxacin-induced antimicrobial activity at 0.78 to 100 ug/ml by microdilution method based Checkerboard assay
[12] = target: Quinolone resistance protein NorA (Staphylococcus aureus, UniProt P0A0J7, A116E); assay: Inhibition of NorA in Staphylococcus aureus SA-1199B expressing GrlA A116E mutant assessed as reduction in EtBr efflux incubated for 5 mins by fluorescence based assay
Method in brief: (§3)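 Cells were grown overnight in cation-supplemented Mueller-Hinton broth at 35 °C and subcultured to OD600 0.7–0.8. They were loaded at OD600 0.8 with 25 µM EtBr plus 100 µM CCCP (final) for 20 min at room temperature. Cells were then resuspended in fresh broth with or without compound, 50 µM for the single-point screen or a concentration series for IC50. Fluorescence (ex 485/em 645 nm) was read for 5 min. Inhibition was calculated from the fluorescence decrease versus untreated cells. Biological triplicate, each run twice.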

[13] = target: T1, Quinolone resistance protein NorA (Staphylococcus aureus); assay: Inhibition of NorA in Staphylococcus aureus SA-1199B expressing GrlA A116E mutant assessed as reduction in EtBr efflux at 50 uM incubated for 5 mins by fluorescence based assay; method in brief: as §3
[14] = system: Staphylococcus aureus; assay: Antimicrobial activity against mepA overexpressing Staphylococcus aureus SA-K2886 by microdilution method; type: organism-based; settings: in vivo
Method in brief: (§4)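 CLSI broth microdilution MIC of the compound alone in norA-deleted strains. SA-K2885 carries empty pALC2073 and SA-K2886 carries pALC2073-mepA (xyl/tetO promoter). 0.05 µg/mL tetracycline was present throughout to induce.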

[15] = system: Staphylococcus aureus; assay: Antimicrobial activity against mepA deficient Staphylococcus aureus SA-K2885 by microdilution method; type: organism-based; settings: in vivo; method in brief: as §4
[16] = target: T1, Quinolone resistance protein NorA (Staphylococcus aureus); assay: Inhibition of NorA in Staphylococcus aureus SA-1199B expressing GrlA A116E mutant assessed as synergistic potentiation of ciprofloxacin-induced antimicrobial activity at 0.78 ug/ml by microdilution method based Checkerboard assay
[17] = target: T1, Quinolone resistance protein NorA (Staphylococcus aureus); assay: Inhibition of NorA in Staphylococcus aureus SA-K2378 assessed as synergistic potentiation of ciprofloxacin-induced antimicrobial activity at 0.78 ug/ml by microdilution method based Checkerboard assay
[18] = system: Staphylococcus aureus; assay: Antimicrobial activity against NorA overexpressing Staphylococcus aureus SA-K2378 by microdilution method; type: organism-based; settings: in vivo; method in brief: as §2

| Structure (SMILES) | MIC [1] [µg/mL] | MIC [2] [µg/mL] | Activity [3] [µg/mL] | inhibition [4] | Activity [5] | MIC [6] [µg/mL] | MIC [7] [µM] | synergistic potentiation of ciprofloxacin activity [8] | inhibition [9] | CC50 at 24 h [10] [µg/mL] | inhibition [11] | IC50 [12] [µM] | inhibition [13] [%] | MIC [14] [µg/mL] | MIC [15] [µg/mL] | inhibition [16] | fold change (FC) [17] | MIC [18] [µg/mL] |
| --- | --- | --- | --- | --- | --- | --- | --- | --- | --- | --- | --- | --- | --- | --- | --- | --- | --- | --- |
| CCCOc1ccc(-c2cc(OCCN(CC)CC)c3ccccc3n2)cc1 | 100 (≈ 264 µM) | 50 (≈ 132 µM) | 12.5 | Active | inactive | > 100 | > 241 |  |  |  |  |  |  |  |  |  |  |  |
| CCCOc1ccc(-c2cc(OCCN(CC)CC)c3cc(OC)ccc3n2)cc1 | 50 (≈ 122 µM) |  | 6.25 |  |  | 50 (≈ 122 µM) | 122 (≈ 49.8 µg/mL) | Active | Active | 5 (≈ 12.2 µM) | Active | 4.7 | 99 |  |  |  |  |  |
| CC[n+]1c(-c2ccccc2)c2cc(N)ccc2c2ccc(N)cc21.[Br-] [HOMIDIUM BROMIDE] |  |  |  |  |  |  |  |  |  |  |  |  |  | 25 | 0.63 |  |  |  |
| CCCOc1ccc(-c2cc(OCCN3CCc4cc(OC)c(OC)cc4C3)c3cc(OC)cc(OC)c3n2)cc1 | 25 (≈ 44.7 µM) | 25 (≈ 44.7 µM) | 3.13 | Active | inactive | 25 (≈ 44.7 µM) | 45 (≈ 25.1 µg/mL) | Active | Active |  | Active | 3.8 | 86.7 |  |  | Active | 8 |  |
| O=C(O)c1cn(C2CC2)c2cc(N3CCNCC3)c(F)cc2c1=O [CIPROFLOXACIN] | 0.31 (≈ 0.936 µM) | 0.31 (≈ 0.936 µM) |  |  |  | 0.63 (≈ 1.9 µM) |  |  |  | 139 (≈ 418 µM) |  |  |  |  |  |  |  | 2.5 (≈ 7.54 µM) |
| COC(=O)[C@H]1[C@H]2C[C@@H]3c4[nH]c5cc(OC)ccc5c4CCN3C[C@H]2C[C@@H](OC(=O)c2cc(OC)c(OC)c(OC)c2)[C@@H]1OC [RESERPINE] | > 100 | > 100 | > 100 | Active | inactive | > 100 | > 164 |  |  |  |  |  |  |  |  |  |  |  |
| CCCOc1ccc(-c2cc(OCCN(CC)CC)c3ccc(OC)cc3n2)cc1 | 50 (≈ 122 µM) | 25 (≈ 61.2 µM) | 6.25 | Active | inactive | > 100 | > 245 | Active | Active | 7.7 (≈ 18.8 µM) | Active | 4.7 | 100 |  |  | Active | 16 |  |
| CCCOc1ccc(-c2cc(OCCN3CCCCC3)c3ccc(OC)cc3n2)cc1 | 50 (≈ 119 µM) |  | 3.13 |  |  | > 100 | 238 (≈ 100 µg/mL) | Active | Active | 71.5 (≈ 170 µM) | Active | 4 | 100 |  |  |  |  |  |
| CCCOc1ccc(-c2cc(OCCN3CCc4cc(OC)c(OC)cc4C3)c3c(OC)cc(OC)cc3n2)cc1 | 100 (≈ 179 µM) |  | < 100 | Active | inactive | 100 (≈ 179 µM) | 179 (≈ 100 µg/mL) | Active | Active |  | Active | 1.6 | 86.5 |  |  | Active |  |  |
| CCCOc1ccc(-c2cc(OCCN3CCc4cc(OC)c(OC)cc4C3)c3ccc(OC)cc3n2)cc1 | > 100 |  | 3.13 |  |  | > 100 | > 189 | Active | Active |  | Active | 4.7 | 91 |  |  | Active |  |  |
